Compound activity as filed in PubChem BioAssay.
Lipid droplet: modulators of hepatic lipid droplet formation; AML12 mouse hepatocytes, oleate lipid droplets, BODIPY imaging; inhibition, % at 6.5 µM; actives 0.4% (n = 240,000); AID 1656;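 active = lipid droplet intensity inhibited by at least 50%, with more than 500 cells counted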
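Test system: AML12 hepatocytes (mouse); reagent: oleate loading, 100 µM; dosing: one dose, 6.5 µM compound; incubation: overnight exposure; signal: fluorescence imaging, 20x objective, two fields per well; read-out basis: % inhibition of corrected integrated BODIPY droplet signal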
HSP90 inh: blocks HSP90-mediated luciferase refolding in reticulocyte lysate; Rabbit reticulocyte lysate, luciferase refolding luminescence, 3 h; inhibition, % at 5.6 µM; actives 0.91% (n = 290,000);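 active = inhibition above the screen-wide mean plus 3 SD, computed separately per campaign, cut at about 16% in these data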;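 note: 0% = DMSO wells and 100% = 60 µM geldanamycin wells; inhibitors lower the luminescence because luciferase stays unfolded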
HCV NS3 hel inh: HCV NS3 helicase inhibition; inhibition, % at 10.9 µM; actives 0.56% (n = 290,000); NS3 helicase DNA unwinding, Cy5 molecular beacon fluorescence;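 active = inhibition above the mean of all tested compounds plus 3 SD, set per campaign, cut at about 35% in these data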;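 note: 0% = DMSO wells and 100% = thioflavine S control wells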
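Material: hepatitis C virus NS3 helicase domain fragment enzyme; measured by: Cy5 fluorescence, 0 and 60 min reads; control set: DMSO and thioflavine S; incubation: 60 min unwinding reaction at 25 °C after ATP addition; read-out basis: % inhibition from 60/0 min fluorescence ratio, DMSO 0%, thioflavine S 100%; repeats: singlicate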
HSF1 inhib: HSF1 inhibition. NIH3T3-HGL HSE-luciferase, MG132-induced, luminescence 8 h; hits give low values. activity change, negative = inhibition, % at 7.5 µM (by protocol). actives 0.77% (n = 300,000);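 active = more than half of replicate wells show activity change below -50%, luminescence cut by over half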;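 note: luciferase reports HSF-1 transcriptional activity via heat shock element; 0% = median of DMSO wells and -100% = zero luminescence signal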
HSF-1 act: increases HSF-1 driven luciferase reporter signal; NIH3T3-HGL HSF-1 luciferase reporter, MG132, 8 h; 100% = twice DMSO control signal; activation, % at 9 µM; actives 1.7% (n = 300,000); AID 504408;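 active = mean replicate activation of at least 50% with a set share of replicates each reaching 50%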;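 note: 0% = median of the neutral control wells and 100% = twice that signal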
Hep lipid conf: hepatic lipid droplet formation inhibition, confirmed. shares compounds with Lipid droplet. AML12 mouse hepatocytes, BODIPY lipid droplet imaging; droplets induced with 100 µM oleic acid. inhibition, % at 5.2 µM. actives 65% (n = 870). AID 463183;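 active = inhibition of lipid droplet metric at least 50%, with more than 300 cells in each of four replicates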;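 note: plate controls were DMSO with oleic acid for no effect and 5 µM Triacsin-C for full effect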
AML12 cytotox: AML12 hepatocyte cytotoxicity (counter-screen). AML12 mouse hepatocytes, DAPI nuclear morphology cytotoxicity imaging; hits give high values; cells fed 100 µM oleate overnight. shares compounds with Lipid droplet. actives 3% (n = 870). AID 463200. z-score at 5 µM; in the data active = z-score above about 6.3;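 note: compound exposure lasted overnight at 37 °C before fixation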
AML12 tox ATP: confirmation of cytotoxicity in AML12 mouse hepatocytes. shares compounds with Lipid droplet. AML12 mouse hepatocyte viability, ATP luminescence; cells loaded with 100 µM oleic acid. cytotoxicity, % at 50 µM. 530 tested, under 10 active. AID 463219;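 active = cytotoxicity above 50% in each of four replicates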;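 note: compound exposure lasted overnight at 37 °C before the ATP read; 0% = DMSO-treated cells and 100% = wells with no cells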
* = called active by the depositor; x = no result given. Most compounds without a hit are left out; they make up all but 3.8% or so of the library.

SMILES	Lipid droplet	HSP90 inh	HCV NS3 hel inh	HSF1 inhib	HSF-1 act	Hep lipid conf	AML12 cytotox	AML12 tox ATP
COc1ccc(Cl)cc1-c1nc(SCC(N)=O)n[nH]1	-15	-3	-2	0	-16	x	x	x
COc1ccc(NC(=O)CN2C(=O)NC(c3ccccc3)(c3ccccc3)C2=O)cc1OC	105*	4	-32	-2	-5	103*	-0.13	2
Cc1c(/C(O)=C2/C(=O)C(=O)N(CCN(C)C)C2c2ccc(C(C)C)cc2)cnn1-c1ccccc1 (centres undefined)	41	-2	-1	-10	4	x	x	x
CCCNC(=O)COC(=O)/C=C/c1ccc(C)o1	21	9	19	-7	-8	x	x	x
COc1ccc(OC)c(NC(=O)CC2Oc3ccccc3NC2=O)c1 (centres undefined)	21	-3	1	-3	-4	x	x	x
CN(C)S(=O)(=O)c1cccc(NC(=O)CC23CC4CC(CC(C4)C2)C3)c1	84*	2	1	0	1	24	-0.17	x
O=c1[nH]n(-c2ccc(F)cc2)c2ncccc12	x	-3	3	-5	-20	x	x	x
CCOC(=O)c1c(S(=O)(=O)N2CCCC(C(=O)Nc3ncccc3C)C2)c(C)n(C)c1C (centres undefined)	4	-8	-2	-9	-13	x	x	x
COc1ccccc1N1N=C(c2ccc([N+](=O)[O-])cc2)CC1c1ccccc1 (centres undefined)	67*	0	-11	-2	-3	110*	-0.96	9
CCc1ccccc1NS(=O)(=O)c1cc2c(cc1C)n(C)c(=O)c(=O)n2C	85*	-2	0	7	7	105*	-0.21	9
CC(=O)c1ccc(Nc2nc(=O)c3cccnc3s2)cc1	77*	2	0	17	29	20	-0.77	x
COc1ccc(CN2CCN(C(=O)Cn3ncn4cccc4c3=O)CC2)c(OC)c1OC	-13	-2	-1	-2	-9	x	x	x
c1ccc(NCc2ccncc2)cc1	55*	1	2	1	0	4	0.77	x
COc1cccc(-c2cc(C(=O)Nc3ccc([N+](=O)[O-])cn3)c3ccccc3n2)c1	57*	-4	5	-4	5	75*	-0.6	12
O=C(COc1ccccc1)N1CCc2ccccc21	-22	8	5	26	48	x	x	x
Cc1cccc(NC(=O)N2CCC(C(=O)c3ccc(F)cc3)CC2)c1	84*	-3	-11	0	-7	98*	-0.69	13
Cc1nc2ccc(Br)cc2c2c1CC(CO)O2 (centres undefined)	-10	-5	-2	-3	5	x	x	x
CC(C)Oc1ccc(C2CC(=O)N(C)C2=O)cc1 (centres undefined)	4	4	3	-23	-40	x	x	x
CCCCCN(C(=O)CCC(=O)OCCOc1ccccc1Cl)c1c(N)n(CCCC)c(=O)[nH]c1=O	x	x	x	10	12	x	x	x
CCC1=NN(C(=O)Cc2ccc([N+](=O)[O-])cc2)C(O)(C(F)(F)F)C1 (centres undefined)	7	6	16	-3	6	x	x	x
COc1nc(C)nc2c1ccc1ccccc12	52*	2	1	4	0	2	-0.096	x
O=C(CN1CCN(Cc2ccccc2)C1=O)NCc1ccc(Cl)cc1	-2	3	2	-2	-1	x	x	x
O=C1Nc2ccccc2C1=Nc1ccc(F)cc1	2	6	3	-37	-51	x	x	x
CCCCn1c(=O)[nH]c(=O)c2c1nc(-c1ccc(-c3ccccc3)cc1)n2C	64*	7	-19	1	8	70*	-0.69	-5
O=C(Nc1ccc(Cl)cc1C(=O)NCc1cccnc1)c1ccc(Cl)cc1Cl	66*	-1	-6	1	10	88*	1.9	x
SMILES	Lipid droplet	HSP90 inh	HCV NS3 hel inh	HSF1 inhib	HSF-1 act	Hep lipid conf	AML12 cytotox	AML12 tox ATP
CCCOC(=O)c1ccc(NC(=O)CCOc2ccccc2)cc1	52*	-1	-14	4	16	104*	-0.16	14
Clc1ccccc1CN(Cc1ccco1)Cc1nnnn1C1CCCC1	68*	1	1	31	69*	1	-0.68	x
CCc1cc2c(=O)c(-c3nc4ccccc4n3C)c(C)oc2c(CN(CC)CC)c1O	x	2	10	-1	5	x	x	x
COc1ccc(OC)c(NC(=O)Nc2cccc3ccccc23)c1	37	2	-5	-4	4	x	x	x
COc1ccc(Cl)cc1NC(=O)CN(C)C(=O)Cc1ccc2c(c1)CCC2	52*	0	-24	7	22	85*	0.13	19
CCOC(=O)N1CCN(C(=O)C2CC(=O)N(c3ccc(C)cc3)C2)CC1 (centres undefined)	x	x	x	-5	3	x	x	x
CC1Cc2cc(S(=O)(=O)NCCC(=O)N(C)Cc3ccccc3)ccc2N1C(=O)C1CC1 (centres undefined)	61*	-2	-1	3	12	67*	-0.84	21
O=C(Nc1ccccc1F)c1coc(=O)c(Br)c1	4	5	-5	-4	2	x	x	x
CCNC(=S)NNc1nc(N2CCCCC2)nc(N2CCOCC2)n1	-9	-1	-7	1	1	x	x	x
CC(=O)Nc1ccc2c(c1)C(=O)c1ccccc1C2=O	x	-1	3	25	30	x	x	x
Cc1ccc(-c2nc3ncccc3o2)cc1NC(=O)c1ccco1	x	1	3	-3	3	x	x	x
Cc1ccccc1CNC(=O)CN(c1ccccc1Cl)S(C)(=O)=O	0	7	10	-8	-3	x	x	x
CN(C)CCCN(C(=O)c1ccc2ccccc2c1)c1nc2cc3c(cc2s1)OCO3	55*	2	-38	-6	-22	-2	-0.11	x
CCCCc1ccc(NC(=O)CSc2nnc(C)c(=O)n2N)cc1	81*	1	17	7	17	106*	0.44	21
O=[N+]([O-])c1ccccc1N/N=C\c1ccccc1Cl	59*	3	7	28	36	34	0.24	x
CCOc1ccc(NS(=O)(=O)c2ccc(C(=O)N3CCCCC3)cc2)cc1	57*	1	-5	-4	-3	87*	0.11	21
